Results published in ChEMBL document CHEMBL1147458, “Lead identification of a potent benzopyranone selective estrogen receptor modulator” (Bioorg Med Chem Lett, 2004).

Legend:
[1] = test system: U2OS; assay: Ability to inhibit release of interleukin-6 from U2OS cell lines transfected with estrogen receptor alpha; assay type: functional, cell-based; settings: Homo sapiens
In short: (§1)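 Estrogen-receptor-negative osteosarcoma U2OS cells, transfected with ER-α, were screened for inhibition of IL-6 cytokine release.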

[2] = test system: MCF7; assay: Antiproliferative activity against MCF-7 cell line; assay type: functional, cell-based; settings: Homo sapiens
[3] = Concentration required for inhibition of Interleukin-6 in U20S cells was determined; assay type: cell-based; in short: as §1

Structure (SMILES)	IC50 [1] [µM]	IC50 [2] [µM]	IC50 [3] [µM]
O=c1oc2cc(O)ccc2c(-c2ccc(OCCN3CCCCC3)cc2)c1-c1ccccc1	0.505	0.425	–
O=c1oc2cc(O)ccc2c(-c2ccc(OCCCCN3CCCCC3)cc2)c1-c1ccccc1	0.069	0.134	–
CC/C(=C(\c1ccc(O)cc1)c1ccc(OCCN(C)C)cc1)c1ccccc1	0.0019	0.024	–
O=c1oc2cc(O)ccc2c(Cc2ccc(OCCCCN3CCCCC3)cc2)c1-c1ccccc1	0.005	0.013	–
CCCc1c(Cc2c(F)cccc2Cl)c(=O)oc2cc(O)ccc12	–	–	0.3
O=c1oc2cc(O)ccc2c(-c2ccc(OCCCCCCN3CCCCC3)cc2)c1-c1ccccc1	0.145	0.72	–
O=c1oc2cc(O)ccc2c(-c2ccc(OCCCCCN3CCCCC3)cc2)c1-c1ccccc1	0.114	0.335	–
O=c1oc2cc(O)ccc2c(-c2cccc(OCCCCCN3CCCCC3)c2)c1-c1ccccc1	0.011	0.015	–

Further compounds by falling IC50 [1], results first:

IC50 [1] [µM]	IC50 [2] [µM]	IC50 [3] [µM]	Structure (SMILES)
0.355	0.335	–	O=c1oc2cc(O)ccc2c(-c2ccc(OCCCN3CCCCC3)cc2)c1-c1ccccc1
0.012	0.085	–	O=c1oc2cc(O)ccc2c(-c2cccc(OCCN3CCCCC3)c2)c1-c1ccccc1
0.0044	0.018	–	O=c1oc2cc(O)ccc2c(Cc2ccc(OCCCN3CCCCC3)cc2)c1-c1ccccc1
0.0032	0.012	–	O=c1oc2cc(O)ccc2c(-c2cccc(OCCCCN3CCCCC3)c2)c1-c1ccccc1
0.0031	0.0049	–	O=C(c1ccc(OCCN2CCCCC2)cc1)c1c(-c2ccc(O)cc2)sc2cc(O)ccc12 [RALOXIFENE]
0.0015	0.0095	–	O=c1oc2cc(O)ccc2c(-c2cccc(OCCCN3CCCCC3)c2)c1-c1ccccc1
0.00038	0.0077	–	O=c1oc2cc(O)ccc2c(Cc2ccc(OCCN3CCCCC3)cc2)c1-c1ccccc1
